APP 5'UTR act = activators of APP 5'UTR luciferase reporter, primary screen, SH-SY5Y cells; SH-SY5Y APP 5'UTR luciferase reporter, luminescence; zero percent = DMSO vehicle wells; 190,000 compounds, 1% hits; AID 1276, 2008; activation, % at 2 µM;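 active means activation above a set limit, based on mean plus 3 SD of controls, cut at about 140% in these data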
STAT3 inh = IL-6 driven STAT3 reporter inhibitors, primary screen, U3A cells, luciferase, luminescence, MLSCN library. IL-6 STAT3-luciferase reporter; host cell line lacks STAT1. inhibition, % at 5.5 µM. 190,000 compounds, 0.89% hits;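 active means inhibition above the mean inhibition across all screened compounds plus 3 SD, cut at about 44% in these data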;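 further: 0% = DMSO only wells and 100% = 100 µM nifuroxazide control wells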
NF-kB neuron act = activators of NF-kB expression in neurons, primary screen, cell-based, HTS; human neuronal cells, NF-kB reporter expression; active compounds read high; fold change at 12.5 µM; 190,000 compounds, 1.6% hits; in the data active means fold change above about 3.3
STAT1 inh = STAT1 signaling inhibitors, primary screen, cell-based, HTS, luciferase reporter | NIH 3T3 STAT1-luciferase reporter, IFN-gamma, luminescence | inhibition, % at 5.5 µM | 200,000 compounds, 0.35% hits | AID 920, 2007;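 active means inhibition above a set limit, the mean inhibition across all tested compounds plus 3 SD, cut at about 34% in these data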;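 further: 0% = IFN-gamma with DMSO and 100% = IFN-gamma with 300 µM nifuroxazide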
STAT1 activator = STAT1 signaling activators, primary screen, cell-based, HTS, luciferase reporter | 200,000 compounds, 2.6% hits | NIH 3T3 STAT1-luciferase reporter, IFN-gamma, luminescence; 100% = IFN-gamma alone, no compound | activation (% of control), % at 5.5 µM;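 active means activation above the screen-wide mean activation plus 3 SD, cut at about 130% in these data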;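 further: raw ratio to IFN-gamma control signal so 100% means no change and 0% no light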
STAT3 act = IL-6 driven STAT3 reporter potentiators, primary screen, U3A cells, luciferase, luminescence, MLSCN library; 190,000 compounds, 0.91% hits; activation (% of control), % at 5.6 µM; AID 871, 2007; IL-6 STAT3-luciferase reporter; 100% = signal with IL-6 EC80 alone;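 active means activation above the screen-wide mean of compound activation plus 3 SD, cut at about 130% in these data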;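 further: 0% = background luminescence of wells with medium and substrate only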
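Test system: STAT3-luciferase reporter U3A cells; Detection: reporter luminescence signal; Times: 1 h compound pre-exposure, 6 h IL-6 stimulation, 37 °C; Benchmarks: IL-6-only high control; Also added: IL-6 stimulus at 33 ng/mL final.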
* = called active by the depositor. In the library only some 4.9% were active in any assay of this set; here they are far more common.

SMILES	APP 5'UTR act	STAT3 inh	NF-kB neuron act	STAT1 inh	STAT1 activator	STAT3 act
CCCCOc1ccc(C(=O)Oc2ccc(C)nc2)cc1	11	7	1	9	92	97
COc1ccc(C(=O)C(C)Oc2cccc(NC(=O)c3cccc([N+](=O)[O-])c3)c2)cc1 (configuration not stated)	-13	16	1.2	15	88	85
O=C(Nc1ccc(Cl)cc1)C(c1ccccc1)N(CCO)CCO (configuration not stated)	10	-3	4.3*	-8	107	105
O=C1CCCc2nc(N3CCc4ccccc43)ncc21	89	13	8*	-55	150*	93
CCOC(=O)c1ccc(Nc2nc(=O)c3cccnc3s2)cc1	19	-18	4.1*	-13	112	119
CCC(=O)Nc1cccc2cccnc12	9	9	1.1	2	98	93
Cc1ccc2sc(C)[n+](CCC(C)S(=O)(=O)[O-])c2c1 (configuration not stated)	1	-1	1.1	2	98	100
Cc1ccccc1OCCNC(=O)c1ccc2ccccc2n1	146*	-3	1.4	-47	141*	103
Cc1cccc(OCCCC(=O)Nc2ccc(N(C)C)cc2)c1	92	-18	1.2	-51	145*	118
C=CCOc1ccc(/C=C/C(C)=N\O)cc1	92	5	4.2*	-35	132*	99
COc1ccc(C(=O)NC(C(=O)NCC(=O)Nc2c(C)cccc2C)C(C)C)cc1 (configuration not stated)	8	-2	1.1	12	89	99
Nc1ccc(-c2nc3ccc(N)cc3o2)cc1	16	4	2.4	-27	125	100
O=C(COC(=O)[C@H](Cc1ccccc1)NC(=O)c1cccs1)NC1CC1	-4	8	1.3	3	98	94
COc1cccc(N/C=C/c2onc(C)c2[N+](=O)[O-])c1	146*	15	1.5	-47	144*	95
COC(=O)c1ccccc1NC(=O)c1ccc(-c2ccc(Br)cc2)o1	-12	4	0.75	-41	138*	96
O=C(NNC(=S)Nc1ccc(Cl)cc1)c1cccs1	53	15	1.8	-35	131*	91
Cc1c(-c2ccccc2)n[nH]c1C(=O)NN	32	-16	1.7	-1	101	115
c1ccc(N2CCN(c3ncnc4sc5c(c34)CCC5)CC2)cc1	-9	2	0.54	-5	104	101
Cc1nc2cc(NC(=O)Nc3ccccc3Cl)ccc2n1C	193*	84*	3.9*	40*	62	30
Clc1ccc2c(NCc3ccco3)ncnc2c1	12	22	0.82	16	85	83
Cc1ccc(-c2nc(-c3ccccc3)no2)c(Cl)c1	166*	101*	1.6	69*	38	20
O=C(N/N=C1/CC2C=CCC12)c1ccco1 (configuration not stated)	44	-7	1.7	-38	134*	108
COc1ccccc1CN=C1Nc2ccccc2CS1	50	26	2.5	-28	126	84
CC(NC(=O)COC(=O)CC(c1ccccc1)c1ccccc1)c1ccccc1 (configuration not stated)	8	-9	0.69	6	95	106
Cc1ccnc(SCC(=O)c2ccc(Br)cc2)c1C#N	107	-1	2.9	-51	146*	109
SMILES	APP 5'UTR act	STAT3 inh	NF-kB neuron act	STAT1 inh	STAT1 activator	STAT3 act
CCOC(=O)C(C)Oc1ncnc2cccc(F)c12 (configuration not stated)	13	-5	1.1	-2	101	106
CCOc1ccc(NC(=O)Nc2cccc(C(=O)O)c2)cc1	-70	110*	1.9	96*	10	10
CC1=C(C(=O)N2CCN(c3cc(C)ccc3C)CC2)C2(CCC(C)CC2)OC1=O (configuration not stated)	16	-2	1.9	0	100	102
Clc1ccc(OCCSc2ncccn2)cc1	102	-7	3.2	-34	131*	103
Cc1ccc(C(=O)N/C(=C\c2ccc(Cl)cc2)C(=O)NCC2CCCO2)cc1 (configuration not stated)	-3	-6	1.1	-1	101	106
CCC(C)(C)c1ccc2c(c1)C(=O)c1ccccc1C2=O	182*	-21	1.6	-29	126	115
